Reference: ChEMBL document CHEMBL5376013, “Design, synthesis and biological evaluation of novel morpholinopyrimidine-5-carbonitrile derivatives as dual PI3K/mTOR inhibitors” (RSC Med Chem, 2024)

Tests used:
Assay type in all cases: functional
Details in all cases: read-out: GI
COLO 205 = experiment: Antitumor activity against human COLO 205 cells assessed as growth inhibition at 10 uM relative to control
In short: (§1)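 After drug addition, plates were incubated 48 h at 37 °C under 5% CO2. Adherent cells were fixed with cold TCA (10% final, 60 min, 4 °C) and suspension cells with 16% final TCA. Staining used 0.4% SRB in 1% acetic acid, solubilized in 10 mM trizma, read at A515. Percent growth was calculated from time-zero, control and treated absorbances.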

NCI-H23 = experiment: Antitumor activity against human NCI-H23 cells assessed as growth inhibition at 10 uM relative to control; in short: as §1
SK-OV-3 = experiment: Antitumor activity against human SK-OV-3 cells assessed as growth inhibition at 10 uM relative to control
In short: (§2)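 Drug exposure 48 h at 37 °C, 5% CO2. Adherent cells fixed with cold TCA (10% final), suspension cells with TCA (16% final). Stained with 0.4% SRB in 1% acetic acid, dissolved in 10 mM Tris, A515. Growth relative to time-zero and untreated control.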

SK-MEL-5 = experiment: Antitumor activity against human SK-MEL-5 cells assessed as growth inhibition at 10 uM relative to control; in short: as §2
NCI-H226 = experiment: Antitumor activity against human NCI-H226 cells assessed as growth inhibition at 10 uM relative to control; in short: as §1
SR = experiment: Antitumor activity against human SR cells assessed as growth inhibition at 10 uM relative to control; in short: as §2
SF-268 = experiment: Antitumor activity against human SF-268 cells assessed as growth inhibition at 10 uM relative to control; in short: as §1
NCI-H322M = experiment: Antitumor activity against human NCI-H322M cells assessed as growth inhibition at 10 uM relative to control; in short: as §1
OVCAR-4 = experiment: Antitumor activity against human OVCAR-4 cells assessed as growth inhibition at 10 uM relative to control; in short: as §1
UACC-62 = experiment: Antitumor activity against human UACC-62 cells assessed as growth inhibition at 10 uM relative to control; in short: as §2
U-251 = experiment: Antitumor activity against human U-251 cells assessed as growth inhibition at 10 uM relative to control; in short: as §2
SK-MEL-28 = experiment: Antitumor activity against human SK-MEL-28 cells assessed as growth inhibition at 10 uM relative to control; in short: as §2
KM12 = experiment: Antitumor activity against human KM12 cells assessed as growth inhibition at 10 uM relative to control; in short: as §1
SF-295 = experiment: Antitumor activity against human SF-295 cells assessed as growth inhibition at 10 uM relative to control; in short: as §1
T47D = experiment: Antitumor activity against human T47D cells assessed as growth inhibition at 10 uM relative to control; in short: as §2
MDA-MB-231 = experiment: Antitumor activity against human MDA-MB-231 cells assessed as growth inhibition at 10 uM relative to control; in short: as §1
HT-29 = experiment: Antitumor activity against human HT-29 cells assessed as growth inhibition at 10 uM relative to control; in short: as §1
SNB-19 = experiment: Antitumor activity against human SNB-19 cells assessed as growth inhibition at 10 uM relative to control; in short: as §2
UACC-257 = experiment: Antitumor activity against human UACC-257 cells assessed as growth inhibition at 10 uM relative to control; in short: as §2
A498 = experiment: Antitumor activity against human A498 cells assessed as growth inhibition at 10 uM relative to control; in short: as §1
RXF 393 = experiment: Antitumor activity against human RXF 393 cells assessed as growth inhibition at 10 uM relative to control; in short: as §1
HL-60 = experiment: Antitumor activity against human HL-60 cells assessed as growth inhibition at 10 uM relative to control; in short: as §1
HOP-62 = experiment: Antitumor activity against human HOP-62 cells assessed as growth inhibition at 10 uM relative to control; in short: as §1
SN12C = experiment: Antitumor activity against human SN12C cells assessed as growth inhibition at 10 uM relative to control; in short: as §2
HCC 2998 = experiment: Antitumor activity against human HCC 2998 cells assessed as growth inhibition at 10 uM relative to control; in short: as §1
MDA-MB-435 = experiment: Antitumor activity against human MDA-MB-435 cells assessed as growth inhibition at 10 uM relative to control; in short: as §1
Malme-3M = experiment: Antitumor activity against human Malme-3M cells assessed as growth inhibition at 10 uM relative to control; in short: as §1
EKVX = experiment: Antitumor activity against human EKVX cells assessed as growth inhibition at 10 uM relative to control; in short: as §1
UO-31 = experiment: Antitumor activity against human UO-31 cells assessed as growth inhibition at 10 uM relative to control; in short: as §2
NCI-H460 = experiment: Antitumor activity against human NCI-H460 cells assessed as growth inhibition at 10 uM relative to control; in short: as §1
NCI/ADR-RES = experiment: Antitumor activity against human NCI-ADR-RES cells assessed as growth inhibition at 10 uM relative to control; in short: as §1
NCI-H522 = experiment: Antitumor activity against human NCI-H522 cells assessed as growth inhibition at 10 uM relative to control; in short: as §1
786-0 = experiment: Antitumor activity against human 786-0 cells assessed as growth inhibition at 10 uM relative to control; in short: as §1
SW-620 = experiment: Antitumor activity against human SW-620 cells assessed as growth inhibition at 10 uM relative to control; in short: as §2
M14 = experiment: Antitumor activity against human M14 cells assessed as growth inhibition at 10 uM relative to control; in short: as §1
SF-539 = experiment: Antitumor activity against human SF-539 cells assessed as growth inhibition at 10 uM relative to control; in short: as §1
Hs-578T = experiment: Antitumor activity against human Hs-578T cells assessed as growth inhibition at 10 uM relative to control; in short: as §1
CAKI-1 = experiment: Antitumor activity against human CAKI-1 cells assessed as growth inhibition at 10 uM relative to control; in short: as §1
HOP-92 = experiment: Antitumor activity against human HOP-92 cells assessed as growth inhibition at 10 uM relative to control; in short: as §1
IGROV-1 = experiment: Antitumor activity against human IGROV-1 cells assessed as growth inhibition at 10 uM relative to control; in short: as §1
TK-10 = experiment: Antitumor activity against human TK-10 cells assessed as growth inhibition at 10 uM relative to control; in short: as §2
SNB-75 = experiment: Antitumor activity against human SNB-75 cells assessed as growth inhibition at 10 uM relative to control; in short: as §2
HCT-116 = experiment: Antitumor activity against human HCT-116 cells assessed as growth inhibition at 10 uM relative to control; in short: as §1
OVCAR-5 = experiment: Antitumor activity against human OVCAR-5 cells assessed as growth inhibition at 10 uM relative to control; in short: as §1
RPMI-8226 = experiment: Antitumor activity against human RPMI-8226 cells assessed as growth inhibition at 10 uM relative to control; in short: as §1
SK-MEL-2 = experiment: Antitumor activity against human SK-MEL-2 cells assessed as growth inhibition at 10 uM relative to control; in short: as §1

SMILES: N#Cc1c(-c2ccc(Cl)cc2)nc(N/N=C/c2ccco2)nc1N1CCOCC1
- inhibition of growth at 10 µM (COLO 205): 24.8%
- inhibition of growth at 10 µM (NCI-H23): 29.2%
- inhibition of growth at 10 µM (SK-OV-3): 50.6%
- inhibition of growth at 10 µM (SK-MEL-5): 19.1%
- inhibition of growth at 10 µM (NCI-H226): 59.4%
- inhibition of growth at 10 µM (SR): < 1%
- inhibition of growth at 10 µM (SF-268): 25.5%
- inhibition of growth at 10 µM (NCI-H322M): 30.6%
- inhibition of growth at 10 µM (OVCAR-4): 54.4%
- inhibition of growth at 10 µM (UACC-62): 41.8%
- inhibition of growth at 10 µM (U-251): < 1%
- inhibition of growth at 10 µM (SK-MEL-28): 34.1%
- inhibition of growth at 10 µM (KM12): < 1%
- inhibition of growth at 10 µM (SF-295): 26.2%
- inhibition of growth at 10 µM (T47D): 76.8%
- inhibition of growth at 10 µM (MDA-MB-231): 25.5%
- inhibition of growth at 10 µM (HT-29): 13%
- inhibition of growth at 10 µM (SNB-19): 20%
- inhibition of growth at 10 µM (UACC-257): < 1%
- inhibition of growth at 10 µM (A498): < 1%
- inhibition of growth at 10 µM (RXF 393): < 1%
- inhibition of growth at 10 µM (HL-60): < 1%
- inhibition of growth at 10 µM (HOP-62): 33.6%
- inhibition of growth at 10 µM (SN12C): 17.9%
- inhibition of growth at 10 µM (HCC 2998): 25.2%
- inhibition of growth at 10 µM (MDA-MB-435): 20.6%
- inhibition of growth at 10 µM (Malme-3M): 57.6%
- inhibition of growth at 10 µM (EKVX): 53.5%
- inhibition of growth at 10 µM (UO-31): 72.9%
- inhibition of growth at 10 µM (NCI-H460): 31.8%
- inhibition of growth at 10 µM (NCI/ADR-RES): 24.2%
- inhibition of growth at 10 µM (NCI-H522): 37.7%
- inhibition of growth at 10 µM (786-0): 25.9%
- inhibition of growth at 10 µM (SW-620): 17.8%
- inhibition of growth at 10 µM (M14): 28.6%
- inhibition of growth at 10 µM (SF-539): 24.7%
- inhibition of growth at 10 µM (Hs-578T): 31.8%
- inhibition of growth at 10 µM (CAKI-1): < 1%
- inhibition of growth at 10 µM (HOP-92): 59.4%
- inhibition of growth at 10 µM (IGROV-1): 74.2%
- inhibition of growth at 10 µM (TK-10): 37.6%
- inhibition of growth at 10 µM (SNB-75): 89.7%
- inhibition of growth at 10 µM (HCT-116): 23.9%
- inhibition of growth at 10 µM (OVCAR-5): 23.1%
- inhibition of growth at 10 µM (RPMI-8226): 33.5%
- inhibition of growth at 10 µM (SK-MEL-2): 17.7%
